ChEMBL document CHEMBL1137162, “The development of novel inhibitors of tumor necrosis factor-alpha (TNF-alpha) production based on substituted [5,5]-bicyclic pyrazolones” (Bioorg Med Chem Lett, 2004)

System: Rattus norvegicus
Experiment: Percent reduction in joint damage as compared to the control at 25 mg/Kg
Assay type: functional
Outline: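 Rat iodoacetate osteoarthritis model; groups of 15 animals dosed orally BID (~every 12 h) for 7 days at 25 mg/kg or vehicle (2.5 mL/kg). Sacrifice on day 22; left joint disarticulated, fixed in 10% formalin 24–48 h, tibial cartilage surface imaged by image analysis. Joint damage expressed as % reduction versus vehicle; significance at P < 0.05.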

Compound | Reduction
COC[C@H](C)Nc1nccc(-c2c(-c3ccc(F)cc3)c(=O)n3n2CC2(C3)OCCO2)n1 | 17%
C[C@H](Nc1nccc(-c2c(-c3ccc(F)cc3)c(=O)n3n2CC2(C3)OCCO2)n1)c1ccccc1 | 27%
C[C@H](Nc1nccc(-c2c(-c3ccc(F)cc3)c(=O)n3n2CC2(C3)OCCO2)n1)C(C)(C)O | 18%
COCC(C)Nc1nccc(-c2c(-c3ccc(F)cc3)c(=O)n3n2CC(OC)C3)n1 (racemic) | 28%

System: THP-1
Experiment: inhibitory potency against human Tumor necrosis factor, alpha production in THP-1cells
Assay type: functional, cell-based
Outline: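 Human monocytic THP-1 cells (2.0 × 10^5/well), duplicate cultures, preincubated 15 min with or without inhibitor over a concentration range, then stimulated with LPS (2 μg/mL). TNF-α released measured by ELISA 4 h after stimulation; cell viability after the 4 h incubation checked by MTS assay.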

Compound | IC50
Cc1ccccc1CNc1nccc(-c2c(-c3ccc(F)cc3)c(=O)n3n2CC2(C3)OCCO2)n1 | 19 nM
O=c1c(-c2ccc(F)cc2)c(-c2ccnc(NCc3ccccc3C(F)(F)F)n2)n2n1CC1(C2)OCCO1 | 17 nM
O=c1c(-c2ccc(F)cc2)c(-c2ccnc(Oc3ccccc3)n2)n2n1CC(N1CCCC1)C2 (stereo not drawn) | 327 nM
COC[C@H](C)Nc1nccc(-c2c(-c3ccc(F)cc3)c(=O)n3n2CC2(C3)OCCO2)n1 | 36 nM
CN(C)C1Cn2c(-c3ccnc(Oc4ccccc4)n3)c(-c3ccc(F)cc3)c(=O)n2C1 (stereo not drawn) | 177 nM
O=c1c(-c2ccc(F)cc2)c(-c2ccnc(NCc3cccc(C(F)(F)F)c3)n2)n2n1CC1(C2)OCCO1 | 197 nM
C[C@@H](Nc1nccc(-c2c(-c3ccc(F)cc3)c(=O)n3n2CC(O)C3)n1)c1ccccc1 (stereo partly drawn) | 5 nM
O=c1c(-c2ccc(F)cc2)c(-c2ccnc(NCc3ccccc3)n2)n2n1CC1(C2)OCCO1 | 11 nM
O=c1c(-c2ccc(F)cc2)c(-c2ccnc(Oc3ccccc3)n2)n2n1CC(N1CCOCC1)C2 (stereo not drawn) | 313 nM
O=c1c(-c2ccc(F)cc2)c(-c2ccnc(NCc3ccccc3)n2)n2n1CC1(C2)OCCCO1 | 31 nM
O=c1c(-c2ccc(F)cc2)c(-c2ccnc(NCc3ccc(F)cc3)n2)n2n1CC1(C2)OCCCO1 | 630 nM
O=c1c(-c2ccc(F)cc2)c(-c2ccnc(Oc3ccccc3)n2)n2n1CC1(C2)OCCO1 | 38 nM
C[C@H](Nc1nccc(-c2c(-c3ccc(F)cc3)c(=O)n3n2CC2(C3)OCCO2)n1)c1ccccc1 | 2 nM
O=c1c(-c2ccc(F)cc2)c(-c2ccnc(NCc3ccc(C(F)(F)F)cc3)n2)n2n1CC1(C2)OCCO1 | 1000 nM
O=c1c(-c2ccc(F)cc2)c(-c2ccnc(NCc3ccncc3)n2)n2n1CC1(C2)OCCO1 | 1000 nM
O=c1c(-c2ccc(F)cc2)c(-c2ccnc(Oc3ccccc3)n2)n2n1CC(N1CCNCC1)C2 (stereo not drawn) | 500 nM
COC[C@H](C)Nc1nccc(-c2c(-c3ccc(F)cc3)c(=O)n3n2CC2(C3)OCCCO2)n1 | 36 nM

Compound | IC50
O=c1c(-c2ccc(F)cc2)c(-c2ccnc(NCc3cccnc3)n2)n2n1CC1(C2)OCCO1 | 427 nM
Nc1ccc(CNc2nccc(-c3c(-c4ccc(F)cc4)c(=O)n4n3CC3(C4)OCCO3)n2)cc1 | 161 nM
O=c1c(-c2ccc(F)cc2)c(-c2ccnc(NCc3cccc(F)c3)n2)n2n1CC1(C2)OCCO1 | 13 nM
O=c1c(-c2ccc(F)cc2)c(-c2ccnc(NCc3ccc(F)cc3)n2)n2n1CC1(C2)OCCO1 | 290 nM
COC(=O)OC1Cn2c(-c3ccnc(Oc4ccccc4)n3)c(-c3ccc(F)cc3)c(=O)n2C1 (stereo not drawn) | 181 nM
Cc1cccc(CNc2nccc(-c3c(-c4ccc(F)cc4)c(=O)n4n3CC3(C4)OCCO3)n2)c1 | 40 nM
Nc1ccccc1CNc1nccc(-c2c(-c3ccc(F)cc3)c(=O)n3n2CC2(C3)OCCO2)n1 | 101 nM
C[C@H](Nc1nccc(-c2c(-c3ccc(F)cc3)c(=O)n3n2CC2(C3)OCCCO2)n1)c1ccccc1 | 12 nM
Cc1ccc(CNc2nccc(-c3c(-c4ccc(F)cc4)c(=O)n4n3CC3(C4)OCCO3)n2)cc1 | 293 nM
O=c1c(-c2ccc(F)cc2)c(-c2ccnc(Oc3ccccc3)n2)n2n1CC(N1CCCCC1)C2 (stereo not drawn) | 297 nM
O=c1c(-c2ccc(F)cc2)c(-c2ccnc(NCc3ccccc3F)n2)n2n1CC1(C2)OCCO1 | 8 nM
O=c1c(-c2ccc(F)cc2)c(-c2ccnc(NCc3ccccn3)n2)n2n1CC1(C2)OCCO1 | 148 nM
C[C@H](Nc1nccc(-c2c(-c3ccc(F)cc3)c(=O)n3n2CC2(C3)OCCO2)n1)C(C)(C)O | 9 nM
O=c1c(-c2ccc(F)cc2)c(-c2ccnc(Oc3ccccc3)n2)n2n1CC1(C2)OCCCO1 | 69 nM
COC[C@H](C)Nc1nccc(-c2c(-c3ccc(F)cc3)c(=O)n3n2CC(OC)C3)n1 (stereo partly drawn) | 13 nM
COCC(C)Nc1nccc(-c2c(-c3ccc(F)cc3)c(=O)n3n2CC(OC)C3)n1 (racemic) | 15 nM
COCC(C)Nc1nccc(-c2c(-c3ccc(F)cc3)c(=O)n3n2CC(OC)C3)n1 (single isomer, unassigned) | 20 nM
